# SIAE inh: human SIAE inhibition, primary screen. SIAE FP-Rh probe binding, fluorescence polarization. inhibition, % at 9.66 µM. hit rate 0.69% among 370,000;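 active = inhibition above a cutoff: mean of compounds within the control limits plus 3 SD of those, cut at about 17% in these data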;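 note: 0% = plate median of compound wells and 100% = probe without SIAE protein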
# Fam108B inh: Fam108B inhibition, counter-screen for RBBP9 inhibitors; hit rate 0.33% among 300,000; recombinant Fam108B, FP-Rh probe fluorescence polarization; AID 1947; inhibition, % at 9.51 µM;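 active = inhibition above the screen mean inhibition plus 3 SD, computed separately per campaign, cut at about 18% in these data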;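 note: inhibitors lower polarization as less probe binds the enzyme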
# HTRA1 inhibitor: HTRA1 (human) protease inhibition | hit rate 0.5% among 340,000 | recombinant HTRA1, FP-rhodamine activity-based probe, fluorescence polarization | AID 504803 | inhibition, % at 5.96 µM; in the data active = inhibition above about 36%;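 note: 0% = enzyme with DMSO and 100% = wells lacking enzyme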
# Target sequence (Q92743 whole entry, looked up): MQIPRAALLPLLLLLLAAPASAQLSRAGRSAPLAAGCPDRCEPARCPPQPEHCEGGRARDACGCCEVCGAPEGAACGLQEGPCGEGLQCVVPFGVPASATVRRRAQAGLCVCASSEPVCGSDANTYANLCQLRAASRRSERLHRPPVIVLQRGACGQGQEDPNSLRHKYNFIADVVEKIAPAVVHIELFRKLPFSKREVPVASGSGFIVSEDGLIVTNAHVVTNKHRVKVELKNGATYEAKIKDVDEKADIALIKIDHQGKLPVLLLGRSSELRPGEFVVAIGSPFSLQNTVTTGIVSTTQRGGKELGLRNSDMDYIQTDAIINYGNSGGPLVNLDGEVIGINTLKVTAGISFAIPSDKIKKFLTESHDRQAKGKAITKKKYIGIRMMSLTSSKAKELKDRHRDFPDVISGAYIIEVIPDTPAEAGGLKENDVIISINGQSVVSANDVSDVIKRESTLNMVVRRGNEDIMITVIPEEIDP
# ABHD4 inh: inhibitors of mouse ABHD4; Q8VD66; purified mABHD4, FP-Rh probe fluorescence polarization; inhibition, % at 8.92 µM; hit rate 0.54% among 370,000; AID 720543;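 active = inhibition exceeding the mean over every tested compound plus 3 SD, cut at about 30% in these data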;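 note: 0% = plate median of compound wells and 100% = S159A mutant with DMSO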
#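 Test system: mABHD4 protein; Read-out basis: % inhibition; Incubation: 45 min + 60 min at 25 °C; Repeats: single replicate; Technique: fluorescence polarization with parallel and perpendicular emission, 525/598 nm; Compound: 8.92 µM, single dose; Benchmarks: full inhibition S159A mutant plus DMSO, zero as sample-well median.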
# TCR-CD3 inh: human TCR-CD3 binding inhibition; TAMRA-labeled TCR probe fluorescence, biochemical; inhibition, % at 9.4 µM; hit rate 0.37% among 360,000; AID 651800;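 note: recombinant mutant TCR 2C K166C tagged with TAMRA read by polarization; 0% = receptor in buffer alone and 100% = receptor with positive control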
# PME-1 primary: blocks human protein phosphatase methylesterase 1; Q9Y570; recombinant PME-1, FP-Rh probe fluorescence polarization; inhibition, % at 5.9 µM; hit rate 0.53% among 320,000; AID 2130;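 active = inhibition above the campaign mean of all compounds plus 3 SD, cut at about 26% in these data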;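 note: competitive labeling of PME-1 active site by serine hydrolase directed probe; 0% = PME-1 with DMSO and 100% = wells lacking PME-1 enzyme; inhibitors block probe labeling so polarization falls and inhibition rises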
# BSA TAMRA ctr: interferes with TAMRA-BSA probe, flagging TCR-CD3 hits; shares compounds with TCR-CD3 inh; TAMRA-labeled BSA probe fluorescence counterscreen; inhibition, % at 9.4 µM; hit rate 10% among 1,200; AID 652035; in the data active = inhibition above about 23%;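 note: 0% = buffer low control and 100% = reference high control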
# TCR-CD3 inh conf: TCR-CD3 interaction inhibition, confirmation | shares compounds with TCR-CD3 inh | inhibition, % at 9.4 µM | TAMRA-labeled TCR probe fluorescence binding assay | hit rate 48% among 1,200
# * hit, by the source's call; nt = no result given. A selection: hits, their analogues and other compounds. The true share with any hit is near 1.8%. Cut-off read from the data, not from the text of the source, unless noted: active = inhibition above about 19%; inactive = the rest.
SMILES,SIAE inh,Fam108B inh,HTRA1 inhibitor,ABHD4 inh,TCR-CD3 inh,PME-1 primary,BSA TAMRA ctr,TCR-CD3 inh conf
Cc1ccc(-c2[nH]c3cc(C(=O)NCCCn4ccnc4)ccc3c(=O)c2O)cc1,17.8*,6.4,28.6,12.9,41.0*,17.7,-4.6,49.3*
CN(CCO)c1nc(N)c2c(N)nc3c(c2c1C#N)CC(=O)N3Cc1cccs1,0.8,16.6,13.3,20.8,21.0*,11.1,-6.1,3.1
COc1ccc(NC(=O)CSc2sc3c(O)cc(=O)[nH]c3c2C#N)c(OC)c1,-3.9,5.0,-7.4,4.8,28.7*,-15.6,-5.8,20.1*
CCCC(=Nc1ccccc1)C1=C(O)C(C(=O)OC)C(C)(C)CC1=O (configuration not stated),0.1,0.4,5.3,6.0,3.0,2.4,nt,nt
CCOC(=O)N1C(=O)C[C@](Sc2ccc(OC)cc2)(C(=O)N2CCOCC2)[C@H]1c1ccc(OC)cc1,-0.3,nt,nt,-1.6,nt,nt,nt,nt
CC(C)NC(=O)NNC(=O)c1nn(-c2ccc(F)cc2)ccc1=O,-2.4,-1.6,8.2,0.0,20.5*,0.0,0.3,15.4
COc1ccccc1CC1CC(=O)N(c2cccc(Cl)c2C)C1=O (configuration not stated),-1.5,5.4,5.1,0.2,19.2*,-7.2,0.5,0.9
CN(C)/C=C1\SC(=S)N(c2ccc(F)cc2)C1=O,-40.9,-20.7,2.6,-7.4,-31.9,-20.4,nt,nt
CN(CC1CCOCC1)C(=O)CC1C(=O)NCCN1C/C=C/c1ccccc1 (configuration not stated),-1.7,-5.6,3.0,-0.2,94.7*,-3.4,-0.7,-0.4
S=C(Nc1cccc(Cl)c1)OCCN1CCCC12CCC(c1ccccc1)CC2 (configuration not stated),-4.7,nt,nt,2.3,nt,nt,nt,nt
CCCn1c(=O)c(C(=O)Nc2ncccc2O)c(O)c2ccccc21,-2.0,nt,6.2,3.5,21.8*,nt,-9.0,21.4*
O=C(Nc1cccc(S(=O)(=O)NC2=NCCC2)c1)c1cc(-c2ccco2)nc2ccccc12,5.7,7.5,14.2,10.7,23.4*,5.6,-2.3,32.3*
Oc1ccc(Br)cc1/C=N/n1c(COc2ccccc2)n[nH]c1=S,4.9,nt,11.1,-0.1,20.4*,nt,3.3,14.1
COC(=O)N/N=C/c1cc(N=Nc2ccccc2)ccc1O,8.4,4.5,3.5,14.2,11.9,3.3,nt,nt
C[C@@H]1CN([C@H](C)CO)C(=O)c2cc(NC(=O)Nc3ccc(C(F)(F)F)cc3)ccc2O[C@H]1CN(C)S(=O)(=O)c1ccc(Cl)cc1,-159.1,nt,-88.7,-99.4,54.3*,nt,24.5*,52.3*
Cc1onc(-c2ccccc2Cl)c1C(=O)Nc1ccccc1,1.2,-5.2,-7.7,-7.3,-5.7,5.7,nt,nt
O=C(COC(=O)c1cc(-c2cccs2)nn1-c1ccccc1)Nc1ccc(F)c([N+](=O)[O-])c1,-58.8,-21.2,-43.5,-24.1,21.1*,-34.8,0.3,2.3
Cc1nnc(NC(=O)c2cc(-c3ccco3)nc3ccccc23)s1,-1.7,10.7,3.4,11.2,19.2*,-16.2,3.3,20.4*
CC(=O)NC(CC(=O)NNC(=O)c1cc2ccccc2cc1O)c1ccccc1 (configuration not stated),8.4,3.3,15.0,16.9,49.9*,3.0,-4.3,31.0*
C=CCN(CC#CC(=C)C)Cc1ccc(OC)cc1OC,-5.2,nt,nt,2.0,nt,nt,nt,nt
COC(=O)c1cccc(/C=N/NC(N)=S)c1O,15.0,-2.8,10.9,0.2,33.8*,-3.8,-24.7,3.9
O=c1c2c(-c3ccccc3)csc2ncn1/N=C/c1cccc([N+](=O)[O-])c1O,1.1,3.0,2.8,13.6,29.4*,0.9,-13.8,31.3*
COc1cc(-c2coc3c(C(=O)NC4CCCCC4)cccc23)ccc1O,7.9,nt,nt,13.9,5.5,nt,nt,nt
O=C1NC(c2ccc(Cl)cc2)=COc2ccccc21,-1.4,-0.4,-1.0,-6.4,-6.8,7.6,nt,nt
COc1ccccc1OCC(=O)N/N=C/C=C/c1ccc([N+](=O)[O-])o1,16.1,8.1,0.2,24.5,26.7*,4.5,-0.7,1.3
SMILES,SIAE inh,Fam108B inh,HTRA1 inhibitor,ABHD4 inh,TCR-CD3 inh,PME-1 primary,BSA TAMRA ctr,TCR-CD3 inh conf
CCOc1cc(/C=N/Nc2cc(C)nc(-n3nc(C)cc3C)n2)ccc1O,3.6,-0.3,21.9,1.4,1.4,14.9,nt,nt
COc1ccc(COc2cc(-c3cccc(OC)c3)nc3ccc(NC(=O)c4cccnc4)cc23)cc1,-72.3,-5.5,-93.0,-2.2,37.8*,-18.5,9.6,22.6*
CC1OC(OCC2OC(Oc3c(-c4ccc(O)cc4)oc4cc(O)cc(O)c4c3=O)C(O)C(O)C2O)C(O)C(O)C1O (configuration not stated),7.8,1.0,5.2,6.6,21.1*,-1.1,-0.9,12.8
O=C(CCN1C(=O)/C(=C/c2ccc(Cl)cc2)SC1=S)NCCCn1ccnc1,-0.5,-2.7,-5.6,-29.5,23.0*,-13.4,0.3,19.8*
O=C(NCCN1CCC(n2c(=O)[nH]c3cc(Cl)ccc32)CC1)c1ccc(F)cc1,-1.9,nt,nt,8.9,-0.7,nt,nt,nt
CN(N)c1nc(-c2ccccc2)cc(-c2ccccc2)n1,7.1,0.4,7.3,-3.1,2.0,1.0,nt,nt
Cc1ccc2nc(C)cc(SCC(=O)N/N=C/c3ccco3)c2c1,-0.3,0.9,-13.4,8.6,19.1*,2.3,0.1,4.0
CS(=O)(=O)N(Cc1ccc(C(=O)NN=C2CCCCCC2)cc1)c1ccccc1,-7.9,2.6,-18.5,12.1,32.6*,0.6,0.4,-2.0
OCc1ccc(O)c2ncccc12,14.5,3.2,21.7,8.3,5.2,-2.4,nt,nt
Cc1ccc(Cn2cc(CCC(=O)O)c3ccccc32)cc1,1.5,3.7,5.1,1.5,-0.3,-3.9,nt,nt
Cc1ccc(CNC(=O)c2c(-c3ccccc3Cl)noc2C)cc1,1.4,-2.5,7.2,6.6,-6.9,-2.7,nt,nt
CC(=O)c1cccc(NC(=O)CSc2ccc(-c3ccco3)nn2)c1,5.2,0.6,-4.0,18.2,25.6*,2.4,2.5,6.1
N#Cc1c(N)sc(=S)c2c1CCCCC2,3.4,10.2,26.2,35.5*,25.5*,-1.5,21.2,26.3*
COc1ccc(NC(C)=O)cc1S(=O)(=O)Nc1ccccc1C(=O)NCCc1ccccc1,-12.4,-10.4,-3.2,-4.9,1.1,5.6,nt,nt
CCCCCCCCNS(=O)(=O)/C=C/c1ccccc1CNC(=O)OC(C)(C)C,-3.5,nt,nt,-18.4,nt,nt,nt,nt
COc1ccc(-c2nn(-c3ccccc3)cc2/C=N/NC(=O)c2cccc(S(=O)(=O)Nc3ccccc3Cl)c2)cc1,-100.4,-31.1,-32.0,-84.0,19.5*,-41.6,11.9,21.6*
